Assay results: PMC10438863 (Journal of Enzyme Inhibition and Medicinal Chemistry, 2023)
Like-named read-outs stand apart in the source and are kept apart here.

Columns and labels:
K562 cell line = test: CCK-8 antiproliferative assay, K562; type: cell-based; conditions: for IC50: read-out: IC50 (µM) K562
Outline: (§1)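 Cells were grown in RPMI-1640 with 10% FBS at 37 °C in 5% CO2. About 3.5 × 10^3 cells/well were seeded, grown 24 h, then given test compound at several concentrations for 72 h in triplicate wells. CCK-8 was added for 2–3 h and OD read at 450 nm to give inhibition rate or IC50. K562 screen: mean of ≥2 independent experiments. Five-line panel: mean ± SD of three.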

A549 = test: CCK-8 antiproliferative assay, A549; type: cell-based; conditions: read-out: IC50 (µM) A549
Outline: as §1

Hela = test: CCK-8 antiproliferative assay, Hela; type: cell-based; conditions: read-out: IC50 (µM) Hela
Outline: as §1

H22 = test: CCK-8 antiproliferative assay, H22; type: cell-based, mouse; conditions: read-out: IC50 (µM) H22
Outline: as §1

normal cell line HFL-1 = test: CCK-8 assay, normal cell line HFL-1; type: cell-based; conditions: read-out: IC50 (µM) HFL-1
Outline: as §1

[1] = tested on: colchicine binding site on tubulin; test: [3H]-colchicine competition scintillation proximity assay; conditions: tubulin 1 µM, [3H]-colchicine 5 µM
Outline: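 Competition scintillation proximity assay. Test compound was added to buffer (80 mM PIPES pH 6.8, 1 mM EGTA, 1 mM MgCl2, 10% glycerol, 1 mM GTP) containing tubulin 1 µM, then [3H]-colchicine 5 µM. After 2 h incubation, streptavidin-labelled SPA beads were added and radioactivity counted. Percent inhibition of colchicine binding was reported as mean ± SD of three independent experiments.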

K562 cells [2] = test: Confocal immunofluorescence assay of microtubule networks; type: cell-based; conditions: 48 h, 15, 30, 60 nM
K562 cells [3] = test: Annexin V-FITC/PI apoptosis flow cytometry; type: cell-based; conditions: 60 nM, 48 h, control 2.47%
Bcl-2 protein family = test: Western blot of apoptosis associated proteins; type: cell-based; conditions: K562, 48 h, western blotting
Outline: (§2)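 K562 cells were treated with or without test compound at several concentrations for 48 h. They were lysed in cold buffer with PMSF and centrifuged at 14,000 rpm for 15 min, and protein was quantified by BCA. Equal protein was run on SDS-PAGE, blotted to PVDF, blocked in 5% skim milk for 2 h, probed overnight at 4 °C, then secondary antibody for 1–2 h, and detected by ECL with densitometry. Targets: Cdc-2, Cyclin B1, Cdc25c; Bad, Bax, Bcl-2, Bcl-xl; GAPDH reference.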

K562 cells [4] = test: PI cell cycle flow cytometry; type: cell-based; conditions: 48 h, untreated 12.99 ± 0.26%
[5] = tested on: Cyclin B1, Cdc-2 and Cdc-25c; test: Western blot of G2/M phase associated proteins; type: cell-based; conditions: K562; 48 h; western blotting; dose-dependent
Outline: as §2

MDA-MB-231 cells [6] = test: Transwell migration assay; type: cell-based; conditions: 60 nM, untreated 231.3 ± 12.2
MDA-MB-231 cells [7] = test: Transwell invasion assay; type: cell-based; conditions: 60 nM, untreated 81.3 ± 5.7
HUVEC = test: Inhibition of HUVEC proliferation; type: cell-based, human; conditions: read-out: IC50 in inhibiting the proliferation of HUVEC
HUVECs [8] = test: HUVEC wound healing assay; type: cell-based, human; conditions: 24 h, dose-dependent
Outline: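 HUVECs were seeded at 5 × 10^5 cells/well overnight and incubated with or without test compound at several concentrations for 24 h. The monolayer was then scratched with a pipette tip and washed with PBS. The wound was imaged at 100× and imaged again after a further 24 h of culture.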

HUVECs [9] = test: HUVEC tube formation assay on Matrigel; type: cell-based, human; conditions: 60 nM
H22 allograft = H22 allograft mice model, in vivo antitumor effect; conditions: 20 mg/kg i.v. once a day, three weeks; for tumour growth inhibition (TGI) value: by tumour weight
Outline: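 H22 cells in log phase (1 × 10^7 cells/mL, 0.1 ml) were injected s.c. into the right flank. Tumour size and body weight were recorded every two days. Mice were sacrificed at about 21 days. TGI (%) = (1 − Wt/Wc) × 100, using mean tumour weights.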

H22 tumour = test: Immunohistochemistry of tumour tissue; type: in vivo, mice; conditions: H22 tumours; 20 mg/kg; IHC; vs control group
Outline: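 Tumours came from the vehicle, CA-4 20 mg/kg and test compound 20 mg/kg allograft groups. They were fixed in 4% paraformaldehyde overnight, paraffin-embedded and sectioned. Sections were blocked with 1% BSA for 20 min, incubated with CD31 or Ki67 primary antibody overnight at 4 °C, then HRP goat anti-rabbit for 1 h, developed with DAB and counterstained with haematoxylin. CD31 staining gave microvessel density.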

[10] = H&E staining of vital organs, in vivo safety; conditions: mice; 20 mg/kg; heart, liver, spleen, lung, kidney
Outline: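 Heart, liver, spleen, lung and kidney came from the H22 allograft mice at sacrifice: vehicle, CA-4 20 mg/kg and test compound 20 mg/kg groups. Organs were fixed in 4% paraformaldehyde overnight, paraffin-embedded, sectioned and stained with haematoxylin and eosin.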

K562 cells [11] = test: Hoechst 33342 staining; type: cell-based; conditions: 48 h
[12] = Homo sapiens, K562, 72 h, read-out: Inhibition rate (%)

Which “Inhibition rate (%)” value (K562 cell line; K562, 0.1 µM, CCK-8, 72 h) does the source give for “2-methoxy-4-((4,5,6-trimethoxy-2,3-dihydro-1H-inden-2-yl)methyl)phenol [Compound 12d]” here?
Its value is 78.82%.

What about the “Inhibition rate (%)” value (K562 cell line; K562, 1 µM, CCK-8, 72 h) of the same compound?
The value was 80.57%.

And the IC50 (K562 cell line; K562, CCK-8, 72 h, mean ± SD)?
The IC50 was 0.028 ± 0.007 µM.

And the IC50 (A549; A549, CCK-8, 72 h, mean ± SD)?
The IC50 was 0.087 ± 0.009 µM.

What about the IC50 (Hela; Hela, CCK-8, 72 h, mean ± SD) of the same compound?
Its IC50 is 0.078 ± 0.005 µM.

What about the IC50 (H22; H22, CCK-8, 72 h, mean ± SD) of the same compound?
Its IC50 is 0.068 ± 0.008 µM.

What about the IC50 (normal cell line HFL-1; normal cell line HFL-1, CCK-8, 72 h, mean ± SD) of the same compound?
The IC50 was 0.271 ± 0.031 µM.

And the “Inhibition (%) of colchicine binding” value ([1]; compound 1 µM)?
The value was 59.81 ± 3.84%.

And the “Inhibition (%) of colchicine binding” value ([1]; compound 5 µM)?
Its value is 71.43 ± 1.03%.

And the “effect on microtubule networks” value (K562 cells [2])?
The value was “caused disorder and destruction of microtubule networks”.

What about the “percent of total apoptosis cells” value (K562 cells [3]) of the same compound?
The value was 57.90%.

And the “expression of antiapoptotic proteins Bcl-2 and Bcl-xl” value (Bcl-2 protein family)?
The value was “downregulated”.

And the “expression level of proapoptotic proteins Bax and Bad” value (Bcl-2 protein family; dose-dependent)?
The value was “upregulated”.

What about the “population at the G2/M phase” value (K562 cells [4]; 15 nM) of the same compound?
The value was 16.07 ± 0.83%.

And the “population at the G2/M phase” value (K562 cells [4]; 30 nM)?
The value was 21.23 ± 1.14%.

And the “population at the G2/M phase” value (K562 cells [4]; 60 nM)?
Its value is 24.66 ± 0.63%.

And the “expression levels of Cyclin B1, Cdc-2 and Cdc-25c” value [5]?
Its value is “down-regulate”.

What about the “number of migrated cells” value (MDA-MB-231 cells [6]) of the same compound?
The value was 124.0 ± 9.2.

What about the “number of invaded cells” value (MDA-MB-231 cells [7]) of the same compound?
The value was 51.3 ± 2.5.

And the IC50 (HUVEC)?
Its IC50 is 2.26 ± 0.38 µM.

And the “wound healing effect of HUVECs” value (HUVECs [8])?
Its value is “the wound healing effect was disrupted”.

And the “tube formation (capillary-like tubular networks) of HUVECs” value (HUVECs [9])?
Its value is “almost all of the tube-like structure was broken”.

And the body weight (H22 allograft)?
The body weight was “no obvious body weight loss”.

What about the “tumour growth inhibition (TGI) value” (H22 allograft) of the same compound?
Its value is 74.94%.

And the Ki67-positive cells (H22 tumour)?
Its Ki67-positive cells is “decreased number of Ki-67 positive cells”.

And the “microvessel density (MVD), CD31” value (H22 tumour)?
The value was “lower MVD level”.

And the “pathological damage of vital organs (H&E)” value [10]?
The value was “without obvious pathological damage”.

And the “apoptosis morphology and nucleus changes” value (K562 cells [11])?
The value was “induced K562 cells nuclear fragmentation and cell morphology changes”.

For `COc1ccc(/C=C\c2cc(OC)c(OC)c(OC)c2)cc1O` [CA-4, Combretastatin A-4, reference compound], which IC50 (K562 cell line; Homo sapiens, K562, 72 h) is on record?
Its IC50 is 0.004 ± 0.001 µM.

What about the inhibition at 0.1 µM (K562 cell line; [12]) of the same compound?
The inhibition at 0.1 µM was 88.3%.

And the inhibition at 1 µM (K562 cell line; [12])?
Its inhibition at 1 µM is 92%.

What about the IC50 (A549; Homo sapiens, A549, 72 h) of the same compound?
Its IC50 is 0.032 ± 0.005 µM.

And the IC50 (Hela; Homo sapiens, HeLa, 72 h)?
Its IC50 is 0.026 ± 0.006 µM.

And the IC50 (H22; Mus musculus, H22, 72 h)?
The IC50 was 0.01 ± 0.002 µM.

And the IC50 (normal cell line HFL-1; Homo sapiens, HFL1, 72 h)?
Its IC50 is 0.139 ± 0.017 µM.

What about the “Inhibition (%) of colchicine binding” value ([1]; compound 1 µM) of the same compound?
The value was 78.55 ± 1.85%.

And the “Inhibition (%) of colchicine binding” value ([1]; compound 5 µM)?
Its value is 87.35 ± 1.37%.

And the “tumour growth inhibition (TGI) value” (H22 allograft)?
The value was 59.19%.
